Measured values: ChEMBL document CHEMBL6083216, “Rational design and in vitro testing of new urease inhibitors to prevent urinary catheter blockage” (RSC Med Chem, 2024)

Legend:
[1] = Inhibition of Proteus mirabilis B4 urease activity using urea as substrate incubated for 30 mins by absorbance based assay
In short: (§1)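 Berthelot ammonia assay with whole-cell P. mirabilis B4, grown overnight in LB at 37 °C, pelleted and resuspended in PBS (0.004 mg mL−1 in phosphate buffer). Cells incubated with compound (10-fold dilutions) and 50 mM urea for 30 min at 37 °C. Phenol/nitroprusside and NaOH/hypochlorite reagents added, 30 min at 37 °C, A636 read. Activity normalised to controls; IC50 by non-linear regression; n = 6.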

[2] = test system: Proteus mirabilis; test: Potency index, ratio of acetohydroxamic acid IC50 to test compound IC50 for inhibition of Proteus mirabilis B4 urease activity using urea as substrate incubated for 30 mins by absorbance based assay; in short: as §1
[3] = test system: Escherichia coli; test: Antibacterial activity against Escherichia coli NSM59 assessed as inhibition of bacterial growth incubated for 18 hrs by absorbance based plate reader analysis; assay type: functional, organism-based
In short: (§2)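 Broth microdilution in LB: compound in sterile water with 5% (v/v) DMSO, two-fold serial dilutions; subculture at 1 × 10^6 CFU mL−1 added. 37 °C for 18 h, shaken 10 s before each OD600 reading taken at intervals. MIC read visually at 18 h and from growth curves as lowest concentration inhibiting growth. Wells with broth only and with bacteria only as controls.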

[4] = test system: Proteus mirabilis; test: Antibacterial activity against Proteus mirabilis assessed as inhibition of bacterial growth incubated for 18 hrs by absorbance based plate reader analysis; assay type: functional, organism-based; in short: as §2
[5] = Hemolytic activity in human erythrocytes at 0.080 to 5 mM incubated for 1 hrs by absorbance based assay; assay type: toxicity, cell-based; settings: erythrocyte, 5000 µM, dose 0.08-5 mM
In short: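 Pooled heparinised whole blood from three donors; erythrocytes washed three times in saline and diluted to 1% (v/v). Incubated with compound (5–0.08 mM, serial dilution of a 10 mM stock with 1% DMSO in PBS) for 1 h at 37 °C with rotation. Saline and 1% triton as controls. Supernatant absorbance read at 404 nm; % haemolysis relative to lysed cells.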

[6] = test system: HepG2; test: Cytotoxicity against human HepG2 cells assessed as effect on cell survival at <1.25 mM measured for 24 hrs by MTT assay; assay type: toxicity, cell-based; settings: hepg2, 24 h, 1250 µM
In short: (§3)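 HepG2 cells in complete DMEM at 37 °C, 5% CO2, seeded at 1 × 10^4 cells per well. Compounds diluted serially from 10 mM with 1% DMSO in DMEM; 24 h exposure. MTT (1 mg mL−1) for 60 min at 37 °C, dissolved in isopropanol, absorbance read at 590 nm (reference 620 nm). % survival relative to untreated cells; three biological repeats.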

[7] = test system: HepG2; test: Cytotoxicity against human HepG2 cells assessed as effect on cell survival at 10 mM measured within 24 hrs by MTT assay; assay type: toxicity, cell-based; settings: hepg2, 24 h, 10000 µM; in short: as §3

SMILES	IC50 [1]	Ratio IC50 [2]	Activity [3]	Activity [4]	Activity [5]	Activity [6]	Activity [7]
O=c1c(O)c(-c2ccc(O)c(O)c2)oc2cc(O)cc(O)c12 [QUERCETIN]	8.66 10^-7mol/dm3	0.001	–	–	–	–	–
S=C(NCc1cccnc1)NCc1cccnc1	1.4 10^-6mol/dm3	26.1	Moderate_effect	Moderate_effect	Non-toxic	Non-toxic	Toxic
NC(=S)NCc1ccccc1	2.27 10^-5mol/dm3	1.61	–	–	–	–	–
CC(=O)NO [ACETOHYDROXAMIC ACID]	3.66 10^-5mol/dm3	–	Moderate_effect	Moderate_effect	Non-toxic	Non-toxic	Toxic
NC(=S)Nc1ccccc1 [PHENYLTHIOUREA]	9.66 10^-6mol/dm3	0.002	–	–	–	–	–
